# Columns and labels:
# [1] = biological target: T1, Glucocorticoid receptor (Homo sapiens) (UniProt P04150); test: Agonist activity at glucocorticoid receptor in human A549 cells assessed as inhibition of PMA-induced AP-1 activation by luciferase reporter gene assay relative to dexamethasone; type: cell-based
# T1 sequence (whole entry): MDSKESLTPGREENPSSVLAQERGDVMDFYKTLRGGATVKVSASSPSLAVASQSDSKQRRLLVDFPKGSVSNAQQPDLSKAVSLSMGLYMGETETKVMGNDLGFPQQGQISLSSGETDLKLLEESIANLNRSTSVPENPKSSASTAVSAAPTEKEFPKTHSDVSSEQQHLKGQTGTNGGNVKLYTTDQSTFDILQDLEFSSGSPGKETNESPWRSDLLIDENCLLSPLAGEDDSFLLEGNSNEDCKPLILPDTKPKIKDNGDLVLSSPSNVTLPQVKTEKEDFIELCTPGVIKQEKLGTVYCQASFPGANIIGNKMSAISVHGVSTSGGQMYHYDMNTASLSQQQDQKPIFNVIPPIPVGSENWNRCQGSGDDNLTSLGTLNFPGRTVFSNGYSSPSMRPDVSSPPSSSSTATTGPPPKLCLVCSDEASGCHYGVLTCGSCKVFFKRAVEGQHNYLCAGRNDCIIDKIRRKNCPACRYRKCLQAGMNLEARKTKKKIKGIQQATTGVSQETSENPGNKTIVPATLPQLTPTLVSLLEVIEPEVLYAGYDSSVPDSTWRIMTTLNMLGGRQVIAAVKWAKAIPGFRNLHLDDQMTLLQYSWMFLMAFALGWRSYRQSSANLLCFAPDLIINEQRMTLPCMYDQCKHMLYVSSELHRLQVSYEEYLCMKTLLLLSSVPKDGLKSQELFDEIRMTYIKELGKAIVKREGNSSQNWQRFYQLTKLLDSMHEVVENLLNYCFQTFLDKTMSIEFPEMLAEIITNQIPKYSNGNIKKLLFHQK
# Summary of the method: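 A549 lung epithelial cells stably carrying a luciferase reporter with 5 copies of the AP-1 response element; AP-1 induced with PMA (15 ng/ml). Compound inhibition of induction read as decreased luciferase. […] Means of two or more experiments in triplicate.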
# [2] = biological target: T2, Glucocorticoid receptor (Homo sapiens, UniProt P04150); test: Agonist activity at glucocorticoid receptor in human A549 cells assessed as inhibition of PMA-induced AP-1 activation by luciferase reporter gene assay; type: cell-based
# T2 sequence (P04150 whole entry): T1 sequence (whole entry)
# [3] = biological target: T1, Glucocorticoid receptor (Homo sapiens); test: Transactivation of glucocorticoid receptor ligand binding domain (unknown origin) transfected in human HeLa cells assessed as activation of NP-1 by GAL4 luciferase reporter gene assay relative to dexamethasone; type: cell-based
# Summary of the method: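 HeLa line (NP-1) stably transfected with a GR ligand binding domain chimera in a GAL4 luciferase reporter system, run in agonist mode. Direct GR-LBD activation read as increased luciferase activity. Means of two or more experiments in triplicate.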
# [4] = biological target: T2, Glucocorticoid receptor; test: Transactivation of glucocorticoid receptor ligand binding domain (unknown origin) transfected in human HeLa cells assessed as activation of NP-1 by GAL4 luciferase reporter gene assay; type: cell-based
# [5] = biological target: T1, Glucocorticoid receptor (Homo sapiens); test: Agonist activity at glucocorticoid receptor in human A549 cells assessed as inhibition of IL-1beta-induced NF-kappaB dependent E-selectin activation by luciferase reporter gene assay relative to dexamethasone; type: cell-based
# [6] = biological target: T2, Glucocorticoid receptor; test: Agonist activity at glucocorticoid receptor in human A549 cells assessed as inhibition of IL-1beta-induced NF-kappaB dependent E-selectin activation by luciferase reporter gene assay; type: cell-based
# [7] = biological target: T2, Glucocorticoid receptor; test: Binding affinity to glucocorticoid receptor (unknown origin) by fluorescence polarization assay
Structure (SMILES),Efficacy [1] [%],EC50 [2] [nM],Efficacy [3] [%],EC50 [4] [nM],Efficacy [5] [%],EC50 [6] [nM],Ki [7] [nM]
CC(C)(C(=O)Nc1nccs1)[C@H](c1ccccc1)c1ccc2c(cnn2-c2ccc(F)cc2)c1,56,400,59,435,81,58,7.9
CC(C)(C(=O)Nc1nncs1)[C@@H](c1ccccc1)c1ccc2[nH]ncc2c1,79,24,41,208,77,15,2.7
CC(C)(C(=O)Nc1nncs1)[C@H](c1ccccc1)c1ccc2[nH]ncc2c1,35,617,< 30,> 10000,< 30,> 5000,13
CC(C)(C(=O)Nn1nccn1)C(c1ccccc1)c1ccc2c(cnn2-c2ccc(F)cc2)c1 (racemic),73,17,–,–,–,–,11
CC(C)(C(=O)Nn1ncnn1)C(c1ccccc1)c1ccc2c(cnn2-c2ccc(F)cc2)c1 (racemic),–,> 10000,–,–,–,–,17
Cc1cnc(NC(=O)C(C)(C)C(c2ccccc2)c2ccc3c(cnn3-c3ccc(F)cc3)c2)s1 (racemic),48,49,–,–,–,–,–
Cc1nnc(NC(=O)C(C)(C)C(c2ccccc2)c2ccc3c(cnn3-c3ccc(F)cc3)c2)s1 (racemic),56,141,–,–,–,–,–
CC(C)(C(=O)Nc1nncs1)C(c1ccccc1)c1ccc2c(cnn2CCCO)c1 (racemic),45,1020,–,–,–,–,17
CC(C)(C(=O)Nc1nncs1)C(c1ccccc1)c1ccc2c(cnn2Cc2ccccc2)c1 (racemic),62,1930,–,–,–,–,–
CC(C)(C(=O)Nc1nncs1)C(c1ccccc1)c1ccc2c(cnn2CCc2ccccc2)c1 (racemic),< 30,> 10000,–,–,–,–,46
CC(C)C(c1ccc2c(cnn2-c2ccc(F)cc2)c1)C(C)(C)C(=O)Nc1nncs1 (racemic),29,81,–,–,–,–,–
CC(C)(C(=O)Nc1nncs1)C(Cc1ccccc1)c1ccc2c(cnn2-c2ccc(F)cc2)c1 (racemic),37,705,–,–,–,–,–
CC(C)(C(=O)Nc1nccs1)C(c1ccc2c(cnn2-c2ccc(F)cc2)c1)C1CCCCC1 (racemic),55,66,–,–,–,–,18
COc1cccc(-n2ncc3cc(C(c4ccccc4)C(C)(C)C(=O)Nc4nncs4)ccc32)c1 (racemic),< 30,1200,< 30,> 10000,–,–,–
COc1ccc(-n2ncc3cc(C(c4ccccc4)C(C)(C)C(=O)Nc4nncs4)ccc32)cc1 (racemic),76,56,< 30,> 10000,62,143,–
CC(C)(C(=O)Nc1nncs1)C(c1ccccc1)c1ccc2c(cnn2-c2ccc(O)cc2)c1 (racemic),69,271,< 30,> 10000,< 30,> 5000,–
CC(C)Cn1ncc2cc(C(c3ccccc3)C(C)(C)C(=O)Nc3nncs3)ccc21 (racemic),76,114,< 30,> 10000,77,1820,–
CC(C)(C(=O)Nc1nncs1)C(c1ccccc1)c1ccc2c(cnn2CCO)c1 (racemic),32,550,–,–,27,1050,–
CC(C)(C(=O)Nc1nccs1)C(c1ccccc1)c1ccc2c(cnn2-c2ccc(F)cc2)c1 (racemic),79,4.1,–,–,–,–,15
CC(C)n1ncc2cc(C(c3ccccc3)C(C)(C)C(=O)Nc3nncs3)ccc21 (racemic),82,–,< 30,–,44,–,–
"CC(C(=O)Nc1nncs1)[C@@H](c1ccccc1)c1ccc2c(cnn2-c2ccc(F)cc2)c1 (single isomer, unassigned; diastereomer 2)",103,–,76,–,–,–,–
"CC(C(=O)Nc1nncs1)C(c1ccccc1)c1ccc2c(cnn2-c2ccc(F)cc2)c1 (single isomer, unassigned; diastereomer 4)",89,–,100,–,–,–,–

# More lines, now with the values ahead:
Efficacy [1] [%],EC50 [2] [nM],Efficacy [3] [%],EC50 [4] [nM],Efficacy [5] [%],EC50 [6] [nM],Ki [7] [nM],Structure (SMILES)
36,4320,–,–,–,–,–,CC(C)(Cc1ccc2c(cnn2-c2ccc(F)cc2)c1)C(=O)Nc1nncs1
74,19,57,132,77,19,0.9,CC(C)(C(=O)Nc1nncs1)[C@@H](c1ccccc1)c1ccc2c(cnn2-c2cccnc2)c1
58,349,–,> 10000,35,185,4,CC(C)(C(=O)Nc1nncs1)[C@H](c1ccccc1)c1ccc2c(cnn2-c2cccnc2)c1
92,1.4,94,7.6,97,0.5,6,CC(C)(C(=O)Nc1nccs1)[C@@H](c1ccccc1)c1ccc2c(cnn2-c2ccc(F)cc2)c1
62,87,–,–,–,–,–,CCC(c1ccc2c(cnn2-c2ccc(F)cc2)c1)C(C)(C)C(=O)Nc1nccs1 (racemic)
47,82,–,–,–,–,–,CC(C)(C(=O)Nc1nccs1)C(c1ccc2c(cnn2-c2ccc(F)cc2)c1)C1CCCC1 (racemic)
68,73,–,–,–,–,–,CC(C)(C(=O)Nc1ccsc1)C(c1ccccc1)c1ccc2c(cnn2-c2ccc(F)cc2)c1 (racemic)
96,23,55,256,84,10,–,CC(C)(C(=O)Nc1nncs1)C(c1ccccc1)c1ccc2c(cnn2-c2ccc(Cl)cc2)c1 (racemic)
< 30,956,–,–,–,–,–,CC(C)(C(=O)Nc1nncs1)C(c1ccccc1)c1ccc2c(cnn2-c2ccc(Br)cc2)c1 (racemic)
62,127,–,–,–,–,–,CC(C)(C(=O)Nc1nncs1)C(c1ccccc1)c1ccc2c(cnn2-c2ccccn2)c1 (racemic)
56,106,< 30,> 10000,56,78,1.9,CC(C)(C(=O)Nc1nncs1)C(c1ccccc1)c1ccc2c(cnn2-c2ccncc2)c1 (racemic)
96,45,66,132,87,49,5.7,CC(C)CCn1ncc2cc(C(c3ccccc3)C(C)(C)C(=O)Nc3nncs3)ccc21 (racemic)
73,20,–,–,–,–,–,CC(C)(C(=O)Nc1nncs1)C(c1ccccc1)c1ccc2c(cnn2-c2ccccc2)c1 (racemic)
81,23,–,–,–,–,18,CC(C)(C(=O)Nc1nncs1)C(c1ccccc1)c1ccc2c(cnn2-c2ccc(F)cc2)c1 (racemic)
60,–,–,–,–,–,–,CC(C)(C(=O)Nc1nccs1)C(c1ccncc1)c1ccc2c(cnn2-c2ccc(F)cc2)c1 (racemic)
85,–,60,–,86,–,–,CC(C)(C(=O)Nc1nncs1)C(c1ccccc1)c1ccc2c(cnn2C2CCCCCC2)c1 (racemic)
60,–,–,–,–,–,–,CC(C)CC(c1ccc2c(cnn2-c2ccc(F)cc2)c1)C(C)(C)C(=O)Nc1nncs1 (racemic)
74,–,–,–,–,–,–,Cc1csc(NC(=O)C(C)(C)C(c2ccccc2)c2ccc3c(cnn3-c3ccc(F)cc3)c2)n1 (racemic)
42,–,–,–,–,–,–,"CC(C(=O)Nc1nncs1)C(c1ccccc1)c1ccc2c(cnn2-c2ccc(F)cc2)c1 (single isomer, unassigned; diastereomer 1)"
106,–,122,–,–,–,–,"CC(C(=O)Nc1nncs1)[C@@H](c1ccccc1)c1ccc2c(cnn2-c2ccc(F)cc2)c1 (single isomer, unassigned; diastereomer 3)"

# From ChEMBL document CHEMBL2424628, “Discovery of potent and selective nonsteroidal indazolyl amide glucocorticoid receptor agonists” (Bioorg Med Chem Lett, 2013)
